Compound activity deposited in PubChem BioAssay by Johns Hopkins Ion Channel Center.
An excerpt weighted towards active compounds, which were near 4.1% of everything screened.
MrgX1 PAM: allosterically activates human MrgX1 receptor signaling; Q96LB2; MrgX1-HEK293, Fluo-4 calcium flux, FDSS; active compounds read high; B-score at 10 µM; 310,000 tested, 0.63% active;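 active means plate-corrected calcium response at least 3 library SD above typical, normal starting fluorescence, not activating the receptor alone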;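 further: compound read alongside a low EC10 to EC30 dose of BAM8-22 agonist; peak minus trough fluorescence over baseline measured at the second addition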
RGS4 inh: human RGS4 inhibition; P49798; HEK293 M3R/RGS4 inducible, Fluo-4 calcium flux; active compounds read high; triggered by carbachol at its EC20; B-score at 10 µM; 310,000 tested, 0.45% active;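 active means B-score, a plate-corrected calcium signal, over three deviations above library mean, with baseline fluorescence within five deviations of library mean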;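 further: RGS4 expression induced by doxycycline in cells with stable M3 receptor; B-score is computed from the integrated fluorescence ratio over baseline after carbachol; higher B-score means a larger calcium signal and so more RGS4 inhibition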
Target sequence (P49798 whole entry, looked up): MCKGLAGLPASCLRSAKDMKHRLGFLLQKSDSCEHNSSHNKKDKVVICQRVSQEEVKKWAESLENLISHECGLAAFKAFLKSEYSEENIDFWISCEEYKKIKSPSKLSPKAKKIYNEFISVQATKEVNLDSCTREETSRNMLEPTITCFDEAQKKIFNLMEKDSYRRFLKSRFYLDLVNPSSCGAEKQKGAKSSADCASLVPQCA
MrgX1 antag: human MrgX1 receptor antagonism, primary screen; Q96LB2; MRGX1-HEK293 calcium flux, Fluo-4, BAM8-22 antagonism; active compounds read low; B-score at 10 µM; 310,000 tested, 1.3% active;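 active means calcium-response B-score plate-corrected more than 3 library SD below zero, starting fluorescence within 5 deviations, no agonist response on first addition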;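 further: peak minus trough fluorescence over baseline after final BAM8-22 challenge near maximal dose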
MrgX1 agonist: activates human MrgX1 receptor signaling; 310,000 tested, 0.44% active; MrgX1-HEK293 cells, Fluo-4 calcium fluorescence, agonist mode; active compounds read high; AID 588627; B-score at 10 µM; Q96LB2;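 active means calcium response B-score plate-corrected fluorescence ratio at least 3 library SD, with starting fluorescence B-score inside 5 SD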
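System – MrgX1-expressing HEK293 cells · Incubation – cells plated overnight, dye loaded 0.5 h 37 °C, 0.5 h room temperature · Technique – kinetic Fluo-4 NW fluorescence of intracellular calcium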
Kir21 inh: blocks the mouse Kir2.1 inward-rectifier potassium channel | HEK293-Kir2.1, FluxOR thallium flux fluorescence; active compounds read low | P35561 | B-score at 10 µM | 310,000 tested, 0.85% active;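 active means fluorescence ratio B-score at or below minus 3 SD of library scores, with starting-brightness B-score within 2 SD, cut at about -4.2 in these data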;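 further: channel flux triggered by added potassium and thallium sulfate stimulus; B-score of peak minus minimum fluorescence over baseline after thallium stimulus; more negative B-score means stronger Kir2.1 block with less thallium influx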
Target sequence (P35561 whole entry, looked up): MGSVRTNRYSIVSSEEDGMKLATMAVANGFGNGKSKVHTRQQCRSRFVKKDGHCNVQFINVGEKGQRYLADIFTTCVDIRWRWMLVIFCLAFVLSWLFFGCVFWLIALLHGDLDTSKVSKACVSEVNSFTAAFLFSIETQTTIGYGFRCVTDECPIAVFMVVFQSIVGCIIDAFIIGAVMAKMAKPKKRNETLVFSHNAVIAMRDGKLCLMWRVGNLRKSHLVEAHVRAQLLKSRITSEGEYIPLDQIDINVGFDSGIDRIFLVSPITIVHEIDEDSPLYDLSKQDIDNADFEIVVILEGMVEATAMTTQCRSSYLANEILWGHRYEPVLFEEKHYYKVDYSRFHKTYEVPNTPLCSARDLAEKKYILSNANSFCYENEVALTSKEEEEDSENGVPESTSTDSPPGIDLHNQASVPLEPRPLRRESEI
RGS4 act: RGS4 potentiation or activation; AID 463111; HEK293 M3R/inducible RGS4, carbachol calcium flux Fluo4; active compounds read low; B-score at 10 µM; 310,000 tested, 0.92% active;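 active means B-score of the integrated calcium signal more than 4 SD below the library mean, with starting fluorescence not abnormally high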;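 further: negative B-score means reduced calcium response which marks RGS4 activation or potentiation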
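Assay system: HEK293 FlpIn-TREx cells, stable M3R, doxycycline-inducible RGS4 / Probe or stimulus: carbachol, ECmax concentration / Times: overnight RGS4 induction, 30 min dye load 37 °C, 20 min compound RT / Signal: kinetic calcium fluorescence imaging with Fluo4-AM dye, 2 µM / Measure: Agonist-evoked peak-minus-minimum fluorescence over baseline, integrated ratio, B score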
The depositor's hits bear a star.

`N/C(=N\OC(=O)c1ccc(=O)n(Cc2ccccc2)c1)c1ccccn1` gave MrgX1 PAM inactive, RGS4 inh inactive, MrgX1 antag -5.1*, MrgX1 agonist inactive, Kir21 inh -1.4 and RGS4 act inactive.
CCCCCCCCCCCCOC(=O)C[N+](C)(C)C was read as MrgX1 PAM inactive, RGS4 inh inactive, MrgX1 antag inactive, MrgX1 agonist inactive, Kir21 inh -0.34 and RGS4 act -8.9*.
For Cc1ccccc1OCCNc1cc(N2CCNCC2)ccc1[N+](=O)[O-] the results were MrgX1 PAM inactive, RGS4 inh 5.1*, MrgX1 antag inactive, MrgX1 agonist 27*, Kir21 inh -8.1* and RGS4 act inactive.
`Cc1ccc(C(OCC(O)CNC(C)c2ccccc2)c2ccccc2)cc1` (stereo unspecified) gave MrgX1 PAM inactive, RGS4 inh inactive, MrgX1 antag inactive, MrgX1 agonist inactive, Kir21 inh -6* and RGS4 act inactive.
For CCCCn1c(-c2ccccc2)cnc1SCC(=O)NCCc1ccc(OC)c(OC)c1 the results were MrgX1 PAM inactive, RGS4 inh inactive, MrgX1 antag inactive, MrgX1 agonist inactive, Kir21 inh -6.3* and RGS4 act inactive.
`Cc1ccc(-c2cc(C(=O)NCCCn3ccnc3)no2)cc1` gave MrgX1 PAM inactive, RGS4 inh inactive, MrgX1 antag inactive, MrgX1 agonist inactive, Kir21 inh -2.3 and RGS4 act inactive.
Screening CCC(=O)Oc1ccc2c(C)cc(=O)oc2c1C(=O)CC returned MrgX1 PAM 6.9*, RGS4 inh inactive, MrgX1 antag inactive, MrgX1 agonist inactive, Kir21 inh -1.1 and RGS4 act inactive.
Screening Cc1ccc(C(=O)CCC(=O)N(C)CC(=O)Nc2ccccc2Br)cc1 returned MrgX1 PAM inactive, RGS4 inh inactive, MrgX1 antag inactive, MrgX1 agonist inactive, Kir21 inh -2.3 and RGS4 act inactive.
Screening CN(C)c1ccc(/C=C2\N=C(c3ccc(Cl)c([N+](=O)[O-])c3)NC2=O)cc1 returned MrgX1 PAM inactive, RGS4 inh inactive, MrgX1 antag -6.9*, MrgX1 agonist inactive, Kir21 inh -1.7 and RGS4 act inactive.
Screening CCCCNCCCOc1ccc(C)cc1Br returned MrgX1 PAM inactive, RGS4 inh inactive, MrgX1 antag inactive, MrgX1 agonist inactive, Kir21 inh -1.4 and RGS4 act inactive.
Screening Cc1ccc(N=C2C(=O)Nc3ccccc32)cc1 returned MrgX1 PAM inactive, RGS4 inh inactive, MrgX1 antag inactive, MrgX1 agonist 42*, Kir21 inh -0.07 and RGS4 act inactive.
C=CCNC(=O)CC(=O)N/N=C/c1ccc(F)cc1 was read as MrgX1 PAM inactive, RGS4 inh inactive, MrgX1 antag inactive, MrgX1 agonist inactive, Kir21 inh 1.8 and RGS4 act inactive.
Screening CCOC(=O)c1c(CSc2ccccc2)n(C)c2ccc(O)c(CN3CCOCC3)c12 returned MrgX1 PAM inactive, RGS4 inh inactive, MrgX1 antag inactive, MrgX1 agonist inactive, Kir21 inh -5.4* and RGS4 act inactive.
COc1ccc(CCC(C)NCc2ccc(Cl)c(Cl)c2)cc1 (stereo unspecified) was read as MrgX1 PAM inactive, RGS4 inh inactive, MrgX1 antag inactive, MrgX1 agonist inactive, Kir21 inh -4.5* and RGS4 act inactive.
O=C(O)c1cccc(-c2ccc(/C=C3/SC(=Nc4ccccc4)N(Cc4cccnc4)C3=O)o2)c1 was read as MrgX1 PAM inactive, RGS4 inh inactive, MrgX1 antag -5.1*, MrgX1 agonist inactive, Kir21 inh 2.3 and RGS4 act inactive.
`CN(Cc1c(C(=O)N/N=C/c2cccc(F)c2)nnn1-c1nonc1N)C1CCCCC1` gave MrgX1 PAM inactive, RGS4 inh inactive, MrgX1 antag inactive, MrgX1 agonist inactive, Kir21 inh 0.49 and RGS4 act inactive.
`Cc1cccc(Nc2nc(C)nc3c2oc2ccccc23)c1` gave MrgX1 PAM inactive, RGS4 inh inactive, MrgX1 antag inactive, MrgX1 agonist inactive, Kir21 inh -1.5 and RGS4 act inactive.
For Nc1ccc(/C=C/C(=O)c2cccs2)cc1 the results were MrgX1 PAM inactive, RGS4 inh inactive, MrgX1 antag inactive, MrgX1 agonist inactive, Kir21 inh -3.2 and RGS4 act inactive.
Screening CCOCCCNC(=O)CN1CCN(Cc2ccccc2C)C1=O returned MrgX1 PAM inactive, RGS4 inh inactive, MrgX1 antag inactive, MrgX1 agonist inactive, Kir21 inh -1.1 and RGS4 act inactive.
Screening O=C(Nc1ccc(N2CCOCC2)cc1N1CCOCC1)c1ccc(Cl)cc1 returned MrgX1 PAM inactive, RGS4 inh inactive, MrgX1 antag inactive, MrgX1 agonist inactive, Kir21 inh 0.33 and RGS4 act inactive.
For OC1(c2cccs2)CN(c2ccc(Br)cc2)C2=[N+]1CCCS2 (stereo unspecified) the results were MrgX1 PAM 13*, RGS4 inh inactive, MrgX1 antag inactive, MrgX1 agonist inactive, Kir21 inh -4.1 and RGS4 act -7.2*.
Screening CCn1c(CSCc2ccc(C)cc2)nnc1SCC(=O)NCc1ccccc1 returned MrgX1 PAM inactive, RGS4 inh inactive, MrgX1 antag inactive, MrgX1 agonist inactive, Kir21 inh -6* and RGS4 act inactive.
For NC(=Nc1ccccc1)NC(=O)c1nc(Cl)c(N)nc1N the results were MrgX1 PAM inactive, RGS4 inh inactive, MrgX1 antag inactive, MrgX1 agonist inactive, Kir21 inh -0.46 and RGS4 act inactive.
`CCOc1ccccc1NC(=O)CN1CCC(C(=O)c2ccc(F)cc2)CC1` gave MrgX1 PAM inactive, RGS4 inh inactive, MrgX1 antag inactive, MrgX1 agonist inactive, Kir21 inh -0.13 and RGS4 act inactive.
Cc1c(N=Cc2ccc(Br)s2)cccc1[N+](=O)[O-] was read as MrgX1 PAM inactive, RGS4 inh inactive, MrgX1 antag inactive, MrgX1 agonist inactive, Kir21 inh -0.8 and RGS4 act inactive.
